# Assay outcomes (PubChem)
# ANO1 block: blocks the mouse calcium-activated chloride channel TMEM16A | Q8BHY3 | HEK293 TMEM16A/YFP iodide influx fluorescence, ionomycin | normalized B-score (activity score, 25-100; higher = stronger inhibition) at 10 µM | 310,000 tested, 1.2% active | AID 588511;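 active = ratio plate-corrected score three or more library SD toward inhibition, starting fluorescence score within five deviations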;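 also: score derived from kinetic fluorescence span divided by baseline fluorescence per well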
# SR-BI DiI inh: inhibitors of mouse SR-BI mediated HDL lipid uptake; ldlA[mSR-BI] CHO cells, DiI-HDL uptake fluorescence, 3 h; inhibition, % at 12.5 µM; 320,000 tested, 0.96% active;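 active = mean replicate inhibition of at least 70% and a set share of replicates each scoring 70 or more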
# Kir21 inh: Kir2.1 (mouse) channel inhibition; B-score at 10 µM; AID 1672; HEK293-Kir2.1, FluxOR thallium flux fluorescence; hits give low values; 310,000 tested, 0.85% active; P35561;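 active = fluorescence ratio B-score at or below minus 3 SD of library scores, with starting-brightness B-score within 2 SD, cut at about -4.2 in these data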;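 also: channel flux triggered by added potassium and thallium sulfate stimulus; B-score of peak minus minimum fluorescence over baseline after thallium stimulus; more negative B-score means stronger Kir2.1 block with less thallium influx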
# DNA FID counter: fluorescent intercalator displacement, NS3 helicase counter-screen. DNA fluorescent intercalator displacement, fluorescence. inhibition, % at 7.9 µM. 290,000 tested, 0.17% active. AID 1845; in the data active = inhibition above about 37%;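 also: higher means more ethidium bromide displaced from hairpin DNA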
# TMEM16A act: mouse TMEM16A channel activation, primary screen; Q8BHY3; B-score at 10 µM; HEK293 TMEM16A/YFP-H148Q/I152L, iodide quench fluorescence; hits give low values; 340,000 tested, 0.3% active;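 active = fluorescence-ratio B-score plate-corrected deviation score at least 3 library SD below zero, with starting fluorescence score within 5 deviations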;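 also: channel opened by trigger with iodide after compound preincubation; score built on the fluorescence ratio of max minus min over baseline; more negative score means more quench and so TMEM16A activation or potentiation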
# SR-BI DiI-HDL act: SR-BI HDL lipid transfer activation; CHO ldlA[mSR-BI] cells, DiI-HDL uptake fluorescence, 3 h; 100 = double the neutral-control signal; activation, % at 12.5 µM; 320,000 tested, 0.096% active; AID 504775;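 active = mean replicate activation of at least 60% and every replicate at or above 60%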
#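 Material: SR-BI-overexpressing, LDLR-lacking CHO cells; schedule: compound exposure 3 h, 37 °C; reagent: DiI-labelled HDL at 10 µg/mL final; technique: bottom-read fluorescence, 550/595 nm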
# TMEM16A reconf: re-confirmation of mouse TMEM16A chloride channel inhibitors; shares compounds with ANO1 block; HEK293 TMEM16A/YFP-H148Q, iodide quench fluorescence; ionomycin added to raise cell calcium; inhibition, % at 10 µM; 2,300 tested, 39% active;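 active = mean duplicate percent inhibition, scaled so buffer wells are 0 and the reference blocker 100, over three buffer SD above buffer mean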
# HEK293 Ca mobil: calcium mobilization counter-screen hit for TMEM16A inhibitor series; 2,300 tested, 2% active; shares compounds with ANO1 block; AID 652231; calcium response (% of ionomycin), % at 10 µM; TMEM16A/YFP HEK293, Fluo4 calcium mobilization;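 active = duplicate-averaged calcium signal over 20% of the ionomycin maximum, relative to buffer baseline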;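 also: each well's signal is peak minus trough fluorescence divided by its pre-addition baseline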
# Parental YFP cnt: counter-screen for TMEM16A inhibitors: effect in parental YFP-HEK293 cells | shares compounds with ANO1 block | iodide YFP quench, ionomycin | YFP ratio F(max-min)/F0 at 10 µM | 2,300 tested, under 10 active;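 active = yellow fluorescent protein signal ratio exceeding the buffer control mean by over 5 SD of those controls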;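 also: ratio is mean of duplicate wells from kinetic YFP trace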
# ClC-1 rat inh: blocks the rat ClC-1 voltage-dependent chloride channel; shares compounds with ANO1 block; CHO ClC-1-YFP, iodide influx fluorescence quench; iodide control reads 0, buffer control 100; ratio percent, % at 10 µM; 2,300 tested, under 10 active;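 active = duplicate-mean ratio percent above the mean of iodide-only control wells, which defines zero, plus 5 of their SD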;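 also: higher percent means stronger block of ClC-1 iodide influx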
# Target sequence (P35524 whole entry, looked up): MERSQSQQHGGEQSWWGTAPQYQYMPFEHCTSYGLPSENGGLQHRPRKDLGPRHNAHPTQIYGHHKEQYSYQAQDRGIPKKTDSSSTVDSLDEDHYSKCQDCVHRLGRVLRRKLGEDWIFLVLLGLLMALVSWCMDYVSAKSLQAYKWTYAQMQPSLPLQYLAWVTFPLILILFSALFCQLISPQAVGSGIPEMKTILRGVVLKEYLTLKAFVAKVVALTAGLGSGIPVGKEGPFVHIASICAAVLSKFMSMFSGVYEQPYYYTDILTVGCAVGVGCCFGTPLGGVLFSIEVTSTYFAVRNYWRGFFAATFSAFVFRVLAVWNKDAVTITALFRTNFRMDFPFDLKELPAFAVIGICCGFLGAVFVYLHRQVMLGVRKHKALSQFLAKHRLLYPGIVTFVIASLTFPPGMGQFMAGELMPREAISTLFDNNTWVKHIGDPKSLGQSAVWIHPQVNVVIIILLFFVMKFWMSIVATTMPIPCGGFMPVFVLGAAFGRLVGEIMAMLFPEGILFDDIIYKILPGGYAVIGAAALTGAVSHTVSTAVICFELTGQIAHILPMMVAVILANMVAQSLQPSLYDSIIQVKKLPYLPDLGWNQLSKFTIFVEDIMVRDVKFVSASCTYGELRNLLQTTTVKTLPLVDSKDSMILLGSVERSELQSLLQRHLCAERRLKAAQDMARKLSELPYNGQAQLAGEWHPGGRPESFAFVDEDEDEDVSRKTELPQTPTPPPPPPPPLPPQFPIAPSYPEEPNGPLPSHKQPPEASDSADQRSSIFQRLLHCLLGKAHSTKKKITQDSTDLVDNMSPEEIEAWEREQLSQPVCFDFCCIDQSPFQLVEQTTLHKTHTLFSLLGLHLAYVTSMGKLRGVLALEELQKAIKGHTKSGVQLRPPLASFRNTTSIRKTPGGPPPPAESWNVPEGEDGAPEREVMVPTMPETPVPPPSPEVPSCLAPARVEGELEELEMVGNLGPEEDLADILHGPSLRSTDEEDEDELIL
# Hits are given with their value; – = inactive; · = no result shown. Only some compounds are listed: those with a hit (about 3% of all), similar ones and a draw of the others.
SMILES,ANO1 block,SR-BI DiI inh,Kir21 inh,DNA FID counter,TMEM16A act,SR-BI DiI-HDL act,TMEM16A reconf,HEK293 Ca mobil,Parental YFP cnt,ClC-1 rat inh
COc1ccc(CCNC(=O)c2ccc(=O)[nH]c2)cc1OC,–,·,–,–,–,·,·,·,·,·
CCOC(=O)CSc1nnc(NC(=O)c2cc([N+](=O)[O-])cc([N+](=O)[O-])c2)s1,25,–,–,–,–,–,–,–,–,–
COC(=O)c1c(C)oc2ccc(NS(=O)(=O)c3cccs3)cc12,100,–,–,–,–,–,31%,–,–,–
Cc1nnc(SCC(=O)NCC2COc3ccccc3O2)s1 (stereo unspecified),·,–,·,·,–,–,·,·,·,·
O=[N+]([O-])c1cc(C(F)(F)F)ccc1NCCc1c[nH]c2ccc(O)cc12,25,–,–,–,–,–,–,–,–,–
O=C(Nn1c(-c2ccc(Br)cc2)nc2ccccc2c1=O)c1ccc([N+](=O)[O-])cc1,25,–,–,–,–,–,–,–,–,–
CC(NC(=O)c1ccc(NC(=O)CC2SC(N3CCCC3)=NC2=O)cc1)c1ccc(S(N)(=O)=O)cc1 (stereo unspecified),–,–,–,·,–,–,·,·,·,·
O=C(Nc1ccc(N2CCOCC2)c(Cl)c1)c1cccnc1Cl,–,–,–,–,–,–,·,·,·,·
Cc1ccc(NC(=O)Nc2nnc(-c3ccncc3)s2)cc1C,25,–,–,–,–,–,–,–,–,–
OCCNc1nc(Nc2ccc(Br)cc2)nc2ccccc12,25,·,-13,–,·,·,22%,–,–,–
CSCC[C@H](NC(=O)OC(C)(C)C)C(=O)N1CCC(C(=O)NCC(=O)Nc2ccc(C)cc2)CC1,–,–,–,–,–,–,–,–,–,–
Cc1cc(C(=O)CSc2nc(N)cc(=O)[nH]2)c(C)n1CC1CCCO1 (stereo unspecified),·,–,·,·,–,–,·,·,·,·
O=C(Nc1nc(-c2cccs2)cs1)c1ccc(S(=O)(=O)N2CCCC2)cc1,25,–,–,–,–,–,–,–,–,–
COc1ccc(NC(=O)c2cc(C(C)C)on2)c(OC)c1,–,·,–,–,–,·,·,·,·,·
CCOC(=O)[C@H]1[C@H]2COc3ccc(C)cc3[C@@H]2N2C(=O)c3cc(Br)ccc3NC(=O)[C@@]12C,·,–,·,·,–,–,·,·,·,·
CC/C(=C\c1ccc(N(C)C)cc1)c1ccncc1,·,–,·,·,–,–,·,·,·,·
Cn1c(=O)oc2cc(S(=O)(=O)N3CCN(C(=O)c4ccco4)CC3)ccc21,100,–,–,–,–,–,–,–,–,–
O=C(c1cc(COc2ccc3ncccc3c2)on1)N1CCCC1,25,–,–,–,–,–,26%,–,–,–
CC(C)N(CCNC(=O)C1CCCN(c2ncnc3c2nc2n3CCCCC2)C1)Cc1ccccc1 (stereo unspecified),–,–,–,–,–,–,·,·,·,·
COc1ccccc1N(CC(=O)NCCc1ccccc1)C(=O)CCC(=O)Nc1cc(C)ccn1,–,·,–,–,–,·,·,·,·,·
ON=C1CCCCCCCC1,·,–,·,·,–,–,·,·,·,·
COC(=O)C(Cc1ccc(OC(=O)c2ccc(Cl)cc2)cc1)N1Cc2ccccc2C1=O (stereo unspecified),100,–,–,–,–,–,24%,–,–,–
COc1ccc(OC)c(NC(=O)C(CC(C)C)NC(=O)C2CCCCC2)c1 (stereo unspecified),–,–,–,–,–,–,·,·,·,·
O=C(Nc1nc2ccccc2s1)c1ccc2c(c1)S(=O)(=O)c1ccccc1C2=O,·,·,·,–,·,·,·,·,·,·
Cc1cc(N/N=C/c2ccc(O)cc2)c2cccc(C)c2n1,–,–,–,–,–,–,·,·,·,·
SMILES,ANO1 block,SR-BI DiI inh,Kir21 inh,DNA FID counter,TMEM16A act,SR-BI DiI-HDL act,TMEM16A reconf,HEK293 Ca mobil,Parental YFP cnt,ClC-1 rat inh
CCCN1CCN(CCCNC(=O)c2cc3c(=O)oc4ccc(C)cc4c3s2)CC1,–,–,–,–,–,–,·,·,·,·
c1coc(CNc2nc3nonc3nc2NCc2ccco2)c1,25,–,·,–,–,–,–,–,–,–
C=CCNC(=O)c1n[nH]c2c1CC(C(C)(C)CC)CC2 (stereo unspecified),–,–,·,·,–,–,·,·,·,·
O=S(=O)(N[C@H](CO)Cc1ccccc1)c1ccc(Br)cc1F,·,–,·,·,·,–,·,·,·,·
CCOC(=O)c1sc(N2C(=O)C(O)=C(C(=O)c3ccco3)C2c2cccc(Cl)c2)nc1C (stereo unspecified),25,–,–,–,–,–,–,–,–,–
COc1cccc(NC(=O)c2ccc(S(=O)(=O)NCc3cccnc3)cc2)c1,100,–,–,–,–,–,–,–,–,–
CC(=O)N1c2ccc(S(=O)(=O)N(C)Cc3ccco3)cc2CC1C (stereo unspecified),–,–,–,–,–,–,·,·,·,·
CCCc1cc(C(=O)Nc2cccc(Cl)c2C)no1,25,–,–,–,–,–,–,–,–,–
CC(C)(C)NC(=O)Cn1c(SCC(N)=O)nc2ccccc21,100,–,–,–,–,–,–,–,–,–
COc1cc([N+](=O)[O-])cc(/C=N/NC(=O)c2cc(C)nc3ccccc23)c1O,–,–,–,–,–,–,·,·,·,·
Cc1ccccc1N1CCN(C2CCCN(C(=O)CCC(F)(F)F)C2)CC1 (stereo unspecified),–,·,–,–,–,·,·,·,·,·
Cc1cccc(OCC(=O)NC2CCCc3ccccc32)c1C (stereo unspecified),–,–,–,–,–,–,·,·,·,·
Cc1ccc(S(=O)(=O)N(CC(=O)O)Cc2ccco2)cc1,–,–,–,–,–,–,·,·,·,·
Cc1onc(-c2ccccc2)c1C(=O)NC(=S)NNC(=O)c1cc(-c2ccc(F)cc2)n[nH]1,25,–,–,–,–,–,–,–,–,–
Nc1ccc(C(=O)N2CCN(S(=O)(=O)c3ccc4c(c3)OCCO4)CC2)cc1[N+](=O)[O-],–,–,–,–,–,–,·,·,·,·
CCOC(=O)c1ccc(NC(=O)c2cc(S(=O)(=O)N3CCOCC3)ccc2O)cc1,25,–,–,–,–,–,37.0%,–,–,–
